Screening data as filed in PubChem BioAssay.
PDI inh: inhibitors of human PDI, primary screen, biochemical, turbidity, single point, plate reader. Protein disulfide-isomerase (Homo sapiens), P07237. actives 0.052% (n = 350,000). inhibition, % at 10 µM. PDI insulin aggregation turbidity, A650, 90 min;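 active means mean inhibition across replicates of 30% or more, whatever share of single replicates reach that level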
ERp5 block: inhibitors of ERp5-driven insulin aggregation, primary screen, biochemical, turbidity, absorbance 650 nm, single point | Protein disulfide-isomerase A6 (Homo sapiens), Q15084 | 90 min | inhibition, % at 9.99 µM | actives 0.05% (n = 350,000);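 active means mean replicate inhibition above about 25%, with every replicate also reaching it, limit read from the data, passing the limit was not always enough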
Target sequence (Q15084 whole entry, looked up): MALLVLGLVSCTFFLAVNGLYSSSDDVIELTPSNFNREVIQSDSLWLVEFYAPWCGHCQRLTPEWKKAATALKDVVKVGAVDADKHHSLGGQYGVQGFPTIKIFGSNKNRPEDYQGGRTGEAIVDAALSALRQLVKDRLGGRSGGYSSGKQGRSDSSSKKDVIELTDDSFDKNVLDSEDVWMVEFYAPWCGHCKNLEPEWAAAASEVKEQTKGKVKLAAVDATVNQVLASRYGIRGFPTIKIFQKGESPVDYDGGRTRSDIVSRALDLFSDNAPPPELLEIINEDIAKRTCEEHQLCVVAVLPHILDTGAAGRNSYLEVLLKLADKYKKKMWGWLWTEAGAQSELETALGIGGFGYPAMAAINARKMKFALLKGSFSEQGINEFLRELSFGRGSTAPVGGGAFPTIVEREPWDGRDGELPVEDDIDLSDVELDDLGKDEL
miR-122 sensor: miR-122 Renilla sensor signal increase in Huh7, primary screen, miR-122 inhibitor project, cell-based, single point, plate reader. actives 0.3% (n = 340,000). activation (reporter increase), % at 12.5 µM. AID 602342, 2012. Huh7 miR-122 Renilla luciferase sensor, 48 h; neutral wells = 0, positive control = 100;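 active means mean replicate activation score at least 90 and every replicate individually at or above 90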;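 further: higher luciferase means less miR-122 activity so hits act as miR-122 inhibitors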
PvdQ inh: P. aeruginosa PvdQ acylase inhibitors, primary screen, biochemical, fluorescence, plate reader and imaging, single point | PvdQ acylase [Pseudomonas aeruginosa LESB58] | purified PvdQ acylase | inhibition, % at 10 µM | actives 0.063% (n = 340,000) | AID 488965, 2010; in the data active means inhibition above about 30%, passing the limit was not always enough;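 further: 0% = vehicle neutral wells and 100% = reference inhibitor wells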
Cneo AK release: Cryptococcus neoformans cell lysis inducers, primary screen, AK release luminescence, single concentration | C. neoformans lysis, adenylate kinase release luminescence, 4 h; normalised: neutral wells 0, clomiphene wells 100 | lysis activity, % at 15 µM | actives 0.2% (n = 360,000) | AID 651654, 2012;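 active means mean lysis activity across replicates of at least 80%, whatever share of replicates individually reach that level; inactive means mean lysis activity below 80%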
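Material – log-phase Cryptococcus neoformans yeast cells · Input – 5 × 10^6 yeast cells/mL · Medium – fresh YPD growth medium · Doses – single compound concentration per well · Timing – static 4 h at 37 °C with compound, 1 h detection · Detection – adenylate kinase release luminescence · Read-out – signal increase indicating cell lysis · Control set – Clomiphene as positive lysis control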
PglD DTNB: C. jejuni PglD acetyltransferase inhibitors, primary screen, biochemical, DTNB colorimetric, single point; actives 0.098% (n = 360,000); UDP-N-acetylbacillosamine N-acetyltransferase PglD (Campylobacter jejuni); inhibition, % at 12.5 µM; purified PglD enzyme, DTNB colorimetric CoA detection; in the data active means inhibition above about 16%, passing the limit was not always enough
Starred values were filed as active, the others as inactive; [ ] = dose if it differs, or a comment. Rows were chosen to be rich in hits. Some 0.58% of all compounds tested hit in one or more screens of this group.

Results for C[C@H](CO)N1C[C@H](C)[C@H](CN(C)Cc2ccc(C(=O)Nc3ccccc3N)cc2)Oc2ccc(NS(=O)(=O)c3cccs3)cc2CC1=O ?
ERp5 block: -10.3; miR-122 sensor: 103.9*[16.7 µM]; Cneo AK release: -2.8; PglD DTNB: 1.1

Results for O=C1COc2ccc(S(=O)(=O)Nc3ccc(F)cc3)cc2N1 ?
PDI inh: -5.1; ERp5 block: 2.5; miR-122 sensor: 112.3*; PvdQ inh: 1.9; Cneo AK release: -0.5; PglD DTNB: 0.9

What do the screens show for `COc1ccccc1NS(=O)(=O)c1cc(C)ccc1C`?
PDI inh: -3.5; miR-122 sensor: 140.6*; PvdQ inh: 3.0; Cneo AK release: -2.8; PglD DTNB: 2.9

What do the screens show for `C[C@H](O)C#Cc1ccc2c(c1)O[C@H](CN(C)C(=O)C1CCCCC1)[C@@H](C)CN([C@@H](C)CO)S2(=O)=O`?
ERp5 block: -10.1; miR-122 sensor: 16.0[16.7 µM]; Cneo AK release: 0.3; PglD DTNB: 4.4

Results for C[C@H](CO)N1C[C@H](C)[C@H](CN(C)CC2CCCCC2)Oc2ccc(NC(=O)Nc3ccc4c(c3)OCO4)cc2C1=O ?
ERp5 block: -4.3; miR-122 sensor: 58.7[16.7 µM]; Cneo AK release: 82.6*; PglD DTNB: 0.4

Results for COCCNC(=O)c1cc2nc(-c3ccccc3)cc(C)n2n1 ?
PDI inh: -6.4; ERp5 block: -3.4; miR-122 sensor: 2.0; PvdQ inh: 33.7*

Results for O=C(C[C@@H]1C[C@@H]2c3cc(NC(=O)CC4CC4)ccc3O[C@@H]2[C@H](CO)O1)NCc1ccc(-c2ccccc2)cc1 ?
ERp5 block: -9.2; miR-122 sensor: 4.8[16.7 µM]; Cneo AK release: 10.5; PglD DTNB: 2.3

Results for O=C1C=C(c2ccccc2)OC2(CCCC2)O1 ?
PDI inh: -2.0; miR-122 sensor: -6.5; PvdQ inh: -0.3; Cneo AK release: -0.6; PglD DTNB: -0.4

What do the screens show for `Cc1ccc(NC(=O)CSc2ccccc2)cc1S(=O)(=O)N1CCOCC1`?
PDI inh: 3.6; ERp5 block: 4.1; miR-122 sensor: 9.5; PvdQ inh: -5.3; Cneo AK release: -7.5; PglD DTNB: -2.6

How did CO[C@H]1CC[C@H]2CCOc3ccc(C#N)cc3C(=O)N(C)C[C@@H](OC)[C@H](C)C(=O)N(C)C[C@@H]1O2 do in these assays?
ERp5 block: 0.6; Cneo AK release: 4.4; PglD DTNB: 0.9

How did C[C@@H]1CN([C@@H](C)CO)C(=O)Cc2cc(NC(=O)Nc3ccc4c(c3)OCO4)ccc2O[C@@H]1CN(C)C(=O)Nc1cccc2ccccc12 do in these assays?
ERp5 block: 0.5; miR-122 sensor: inconclusive; Cneo AK release: -3.0; PglD DTNB: -2.6

What do the screens show for `Cc1ccc(S(=O)(=O)N2CCN(C(=O)CCc3nc4ccccc4c(=O)[nH]3)CC2)c(C)c1`?
PDI inh: -4.4; ERp5 block: 26.4*; miR-122 sensor: -1.7; PvdQ inh: -1.2; Cneo AK release: -0.5; PglD DTNB: -1.4

How did COCC#Cc1cnc2c(c1)C(=O)N([C@H](C)CO)C[C@@H](C)[C@@H](CN(C)C(=O)Nc1ccc(OC)cc1)O2 do in these assays?
ERp5 block: -4.9; miR-122 sensor: 10.9[16.7 µM]; Cneo AK release: 97.4*; PglD DTNB: -3.9

What do the screens show for `C[C@H]1CN([C@@H](C)CO)C(=O)c2cccc(NC(=O)c3ccncc3)c2O[C@@H]1CN(C)Cc1ccc(C(F)(F)F)cc1`?
ERp5 block: -5.1; miR-122 sensor: 107.5*[16.7 µM]; Cneo AK release: 49.5; PglD DTNB: -2.1

What do the screens show for `Cc1cccc(NS(=O)(=O)c2csc(C(N)=O)c2)c1`?
PDI inh: 2.7; ERp5 block: 3.0; miR-122 sensor: 110.6*; PvdQ inh: -11.2; Cneo AK release: -1.0; PglD DTNB: 8.8

What do the screens show for `CCCC(=O)N1CC2(C1)CN(S(C)(=O)=O)[C@H](CO)c1c2c2ccc(OC)cc2n1C`?
ERp5 block: -4.3
